Test results: ChEMBL document CHEMBL4028914, “Structure-Based Design of 6-Chloro-4-aminoquinazoline-2-carboxamide Derivatives as Potent and Selective p21-Activated Kinase 4 (PAK4) Inhibitors” (J Med Chem, 2018)
Calls of active or inactive are those of the source. No cut-off for these calls is given here.

How the values were obtained:
Homo sapiens = species: Homo sapiens; experiment: Selectivity index, ratio of Ki for human PAK1 to Ki for human PAK4
Procedure, shortened: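 Ratio of PAK1 Ki to PAK4 Ki, both taken from the FRET-based Z′-Lyte assay.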

[1] = molecular target: T1, Serine/threonine-protein kinase PAK 4 (Homo sapiens, UniProt O96013); experiment: Binding affinity to biotin-labeled human truncated PAK4 kinase domain by surface plasmon resonance assay
Procedure, shortened: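 Binding to the truncated PAK4 was measured by SPR with multiconcentration kinetic analysis. Kd was taken from a 1:1 binding model fit.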
Target sequence in this assay (O96013 whole entry, the tested form may be a part): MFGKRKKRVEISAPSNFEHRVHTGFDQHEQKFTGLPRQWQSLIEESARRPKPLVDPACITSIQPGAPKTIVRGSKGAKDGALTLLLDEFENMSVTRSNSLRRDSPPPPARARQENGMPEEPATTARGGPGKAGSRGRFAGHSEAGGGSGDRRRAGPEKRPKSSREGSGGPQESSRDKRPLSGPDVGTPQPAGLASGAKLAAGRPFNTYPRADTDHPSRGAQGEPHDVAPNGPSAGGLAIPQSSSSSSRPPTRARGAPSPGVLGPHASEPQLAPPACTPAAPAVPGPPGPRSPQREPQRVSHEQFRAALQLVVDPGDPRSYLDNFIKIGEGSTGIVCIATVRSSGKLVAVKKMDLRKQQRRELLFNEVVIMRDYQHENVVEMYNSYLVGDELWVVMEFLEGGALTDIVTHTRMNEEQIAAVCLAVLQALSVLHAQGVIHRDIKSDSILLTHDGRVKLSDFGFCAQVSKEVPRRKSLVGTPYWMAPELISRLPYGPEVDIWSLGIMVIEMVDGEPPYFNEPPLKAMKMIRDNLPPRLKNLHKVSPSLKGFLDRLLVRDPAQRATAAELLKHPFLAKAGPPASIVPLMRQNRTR

[2] = molecular target: T2, Serine/threonine-protein kinase PAK 1 (Homo sapiens, UniProt Q13153); experiment: Inhibition of human PAK1 kinase domain using coumarin and fluorescein-labeled ser/thr19 peptide as substrate preincubated for 15 mins followed by ATP addition measured after 60 mins by Z'-Lyte assay
T2 sequence (Q13153 whole entry, the tested form may be a part): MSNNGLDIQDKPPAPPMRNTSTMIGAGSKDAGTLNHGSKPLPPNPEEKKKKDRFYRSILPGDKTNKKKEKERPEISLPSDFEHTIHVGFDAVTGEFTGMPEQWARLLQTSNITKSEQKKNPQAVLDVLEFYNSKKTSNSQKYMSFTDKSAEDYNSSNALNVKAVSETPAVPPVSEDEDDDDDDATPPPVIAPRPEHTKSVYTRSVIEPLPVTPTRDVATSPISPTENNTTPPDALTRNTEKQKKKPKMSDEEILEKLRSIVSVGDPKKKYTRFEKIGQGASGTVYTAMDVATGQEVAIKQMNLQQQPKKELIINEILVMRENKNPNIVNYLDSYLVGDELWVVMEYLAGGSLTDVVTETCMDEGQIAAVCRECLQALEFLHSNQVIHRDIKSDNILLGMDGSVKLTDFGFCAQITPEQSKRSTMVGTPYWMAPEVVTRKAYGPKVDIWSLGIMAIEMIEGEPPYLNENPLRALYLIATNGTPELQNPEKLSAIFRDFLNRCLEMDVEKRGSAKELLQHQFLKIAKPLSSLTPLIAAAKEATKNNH
Procedure, shortened: (§1)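 FRET-based Z′-Lyte kinase assay run per the kit instructions. Ki values are the average of at least two duplicate experiments; SEM < ±20%.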

[3] = molecular target: T1, Serine/threonine-protein kinase PAK 4; experiment: Inhibition of human PAK4 kinase domain using coumarin and fluorescein-labeled ser/thr20 peptide as substrate preincubated for 15 mins followed by ATP addition measured after 60 mins by Z'-Lyte assay
Target sequence in this assay (O96013 whole entry, the tested form may be a part): as the sequence (O96013 whole entry, the tested form may be a part) above

[4] = molecular target: Serine/threonine-protein kinase PAK 5 (Homo sapiens, UniProt Q9P286); experiment: Inhibition of full length recombinant human His-tagged PAK5 […] expressed in Baculovirus expression system by Z'-Lyte assay
Sequence of Serine/threonine-protein kinase PAK 5 (Q9P286 whole entry, the tested form may be a part): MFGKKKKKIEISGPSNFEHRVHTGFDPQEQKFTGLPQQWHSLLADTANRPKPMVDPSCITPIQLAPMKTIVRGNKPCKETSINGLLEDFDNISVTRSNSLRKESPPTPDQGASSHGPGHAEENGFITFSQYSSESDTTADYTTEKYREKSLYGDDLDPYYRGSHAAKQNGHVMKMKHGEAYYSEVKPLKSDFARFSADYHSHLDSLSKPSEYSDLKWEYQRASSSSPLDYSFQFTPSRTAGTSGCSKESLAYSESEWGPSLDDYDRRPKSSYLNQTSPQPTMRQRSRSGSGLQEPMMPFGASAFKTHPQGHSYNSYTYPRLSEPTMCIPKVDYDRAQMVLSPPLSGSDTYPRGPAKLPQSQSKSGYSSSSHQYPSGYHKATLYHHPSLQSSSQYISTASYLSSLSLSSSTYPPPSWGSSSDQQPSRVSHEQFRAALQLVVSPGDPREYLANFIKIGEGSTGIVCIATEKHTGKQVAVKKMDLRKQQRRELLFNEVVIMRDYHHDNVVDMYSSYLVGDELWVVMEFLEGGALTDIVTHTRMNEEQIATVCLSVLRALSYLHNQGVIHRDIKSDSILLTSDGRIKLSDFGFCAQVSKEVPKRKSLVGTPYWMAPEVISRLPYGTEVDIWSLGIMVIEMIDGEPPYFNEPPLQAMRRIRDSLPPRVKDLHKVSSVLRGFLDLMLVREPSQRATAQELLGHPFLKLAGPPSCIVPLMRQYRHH

[5] = molecular target: T1, Serine/threonine-protein kinase PAK 4; experiment: Inhibition of GST-tagged human PAK4 (295 to 591 residues) expressed in Baculovirus expression system by Z'-Lyte assay; procedure, shortened: as §1
Target sequence in this assay (O96013 whole entry, the tested form may be a part): as the sequence (O96013 whole entry, the tested form may be a part) above

[6] = molecular target: T1, Serine/threonine-protein kinase PAK 4; experiment: Inhibition of PAK4 (unknown origin) using histone H3 as substrate
Target sequence in this assay (O96013 whole entry, the tested form may be a part): as above

[7] = molecular target: T2, Serine/threonine-protein kinase PAK 1; experiment: Inhibition of PAK1 (unknown origin)
[8] = molecular target: T1, Serine/threonine-protein kinase PAK 4; experiment: Binding affinity to human truncated PAK4 kinase domain assessed as change in melting temperature at 20 uM by SYPRO orange dye based differential scanning fluorimetry
Procedure, shortened: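 Melting-temperature shift of the compound–truncated PAK4 complex was measured by differential scanning fluorimetry, relative to the truncated PAK4 protein alone.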
Target sequence in this assay (O96013 whole entry, looked up, the tested form may be a part): as the sequence (O96013 whole entry, the tested form may be a part) above

A549 [9] = experiment: Antiproliferative activity against human A549 cells up to 72 hrs by MTT assay; type: functional, cell-based
A549 [10] = experiment: Antimigratory activity against human A549 cells at 0.5 to 10 uM after 48 hrs by wound healing assay; type: functional, cell-based
[11] = molecular target: T1, Serine/threonine-protein kinase PAK 4; experiment: Inhibition of human PAK4 in human A549 cells assessed as decrease in phosphorylation levels of LIMK1 by Western blotting method; type: cell-based
Target sequence in this assay (O96013 whole entry, looked up, the tested form may be a part): as the sequence (O96013 whole entry, the tested form may be a part) above

NCI-H460 [12] = experiment: Antimigratory activity against human NCI-H460 cells at 0.5 to 10 uM after 24 hrs by transwell assay; type: functional, cell-based
[13] = molecular target: T1, Serine/threonine-protein kinase PAK 4; experiment: Inhibition of human PAK4 in human A549 cells assessed as decrease in phosphorylation levels of PAK4 at Ser474 residue by Western blot method; type: cell-based
Target sequence in this assay (O96013 whole entry, looked up, the tested form may be a part): as the sequence (O96013 whole entry, the tested form may be a part) above

[14] = molecular target: T1, Serine/threonine-protein kinase PAK 4; experiment: Inhibition of GST-tagged human PAK4 (295 to 591 residues) expressed in Baculovirus expression system at 0.1 uM by Z'-Lyte assay relative to control
Target sequence in this assay (O96013 whole entry, looked up, the tested form may be a part): as the sequence (O96013 whole entry, the tested form may be a part) above

[15] = molecular target: T1, Serine/threonine-protein kinase PAK 4; experiment: Inhibition of human PAK4 in human A549 cells assessed as decrease in phosphorylation levels of cofilin by Western blotting method; type: cell-based
Target sequence in this assay (O96013 whole entry, looked up, the tested form may be a part): as the sequence (O96013 whole entry, the tested form may be a part) above

[16] = molecular target: T1, Serine/threonine-protein kinase PAK 4; experiment: Inhibition of human PAK4 in human A549 cells assessed as decrease in phosphorylation of GEF-H1 at Ser810 residue up to 10 uM by Western blotting method; type: cell-based
Target sequence in this assay (O96013 whole entry, looked up, the tested form may be a part): as the sequence (O96013 whole entry, the tested form may be a part) above

[17] = molecular target: T1, Serine/threonine-protein kinase PAK 4; experiment: Inhibition of human PAK4 in human A549 cells assessed as decrease in MMP2 expression up to 10 uM by Western blotting method; type: cell-based
HEK293 [18] = experiment: Antimigratory activity against human HEK293 cells at 0.5 to 10 uM after 24 hrs by transwell assay; type: functional, cell-based
A549 [19] = experiment: Antiinvasive activity against human A549 cells at 0.5 to 10 uM after 24 hrs by transwell assay; type: functional, cell-based
A549 [20] = experiment: Antimigratory activity against human A549 cells at 0.5 to 10 uM after 24 hrs by transwell assay; type: functional, cell-based
NCI-H460 [21] = experiment: Antiinvasive activity against human NCI-H460 cells at 0.5 to 10 uM after 24 hrs by transwell assay; type: functional, cell-based
HEK293 [22] = experiment: Antiinvasive activity against human HEK293 cells at 0.5 to 10 uM after 24 hrs by transwell assay; type: functional, cell-based

Structure (SMILES)	Ratio Ki (Homo sapiens)	Ki [2]	Ki [3]	other results
Cc1cc(Nc2nc(N3CCC(N)CC3)nc3ccc(Cl)cc23)n[nH]1	18	1890 nM	99 nM	Kd [1]: 43 nM
Cc1cc(Nc2nc(C(=O)N3CCOCC3)nc3ccc(Cl)cc23)n[nH]1	–	–	2170 nM	Kd [1]: 1940 nM
CC[C@@H]1CN(C(=O)c2nc(Nc3cc(C4CC4)[nH]n3)c3cc(Cl)ccc3n2)CCN1	61	368 nM	6 nM	–
CC1CN(C(=O)c2nc(Nc3cc(C4CC4)[nH]n3)c3cc(Cl)ccc3n2)CC(C)N1 (mixture of isomers)	> 40	> 4520 nM	114 nM	–
C[C@@H]1CNCCN1C(=O)c1nc(Nc2cc(C3CC3)[nH]n2)c2cc(Cl)ccc2n1	122	2080 nM	17 nM	–
Cc1cc(Nc2nc(C(=O)NC3CCNCC3)nc3ccc(Cl)cc23)n[nH]1	–	–	325 nM	–
C[C@H]1CNCCN1C(=O)c1nc(Nc2cc(C3CC3)[nH]n2)c2cc(Cl)ccc2n1	15	383 nM	26 nM	–
Cc1cc(Nc2nc(C(=O)N3CCN(C)CC3)nc3ccc(Cl)cc23)n[nH]1	–	–	768 nM	–
Cc1cc(Nc2nc(C(=O)N3CCNC[C@@H]3C)nc3ccc(Cl)cc23)n[nH]1	> 21	> 4520 nM	218 nM	–
C[C@@H]1CN(C(=O)c2nc(Nc3cc(C4CC4)[nH]n3)c3cc(F)ccc3n2)CCN1	31	503 nM	16 nM	–
CC(C)c1cc(Nc2nc(N3CCC(N)CC3)nc3ccc(Cl)cc23)n[nH]1	–	–	77 nM	–
C[C@@H]1CN(C(=O)c2nc(Nc3cc(C4CC4)[nH]n3)c3cc(Cl)ccc3n2)CCN1 [listing 1 of 2 here]	–	3110 nM	–	IC50 [4]: 15 nM; IC50 [5]: 11.1 nM
C[C@@H]1CN(C(=O)c2nc(Nc3cc(C4CC4)[nH]n3)c3ccc(Cl)cc3n2)CCN1	57	401 nM	7 nM	–
NC1CCN(c2nc(Nc3cn(C4CC4)cn3)c3cc(Cl)ccc3n2)CC1	–	–	652 nM	–
NC1CCN(c2nc(Nc3cc(-c4ccccc4)[nH]n3)c3cc(Cl)ccc3n2)CC1	–	–	256 nM	–
COc1cccc(Nc2nc(NCC3CCCO3)c3ccccc3n2)c1 (configuration not stated)	–	–	–	IC50 [6]: 14900 nM; IC50 [7]: 48400 nM
Cc1cc(Nc2nc(C(=O)N(C)C3CCCNC3)nc3ccc(Cl)cc23)n[nH]1 (racemic)	–	–	1630 nM	–
Cc1cc(Nc2nc(C(=O)N3CCC(C)(N)CC3)nc3ccc(Cl)cc23)n[nH]1	–	–	674 nM	–
Cc1cc(Nc2nc(C(=O)N(C)C3CCNCC3)nc3ccc(Cl)cc23)n[nH]1	–	–	576 nM	–
Cc1cc(Nc2nc(C(=O)N3CCNC[C@H]3C)nc3ccc(Cl)cc23)n[nH]1	> 30	> 4520 nM	151 nM	–

Structure (SMILES)	Ratio Ki (Homo sapiens)	Ki [2]	Ki [3]	other results
Cc1cc(Nc2nc(C(=O)N3CCC(O)CC3)nc3ccc(Cl)cc23)n[nH]1	–	–	3820 nM	–
COc1ccc2nc(C(=O)N3CCN[C@H](C)C3)nc(Nc3cc(C4CC4)[nH]n3)c2c1	> 126	> 4520 nM	36 nM	–
Cc1cc(Nc2nc(C(=O)NC3CNC3)nc3ccc(Cl)cc23)n[nH]1	–	–	782 nM	–
Cc1cc(Nc2nc(C(=O)N3CCC(C)(O)CC3)nc3ccc(Cl)cc23)n[nH]1	–	–	3890 nM	–
C[C@@H]1CN(C(=O)c2nc(Nc3cc(C4CC4)[nH]n3)c3cc(Br)ccc3n2)CCN1	190	2080 nM	11 nM	–
Cc1cc(Nc2nc(C(=O)N3CCNC(=O)C3)nc3ccc(Cl)cc23)n[nH]1	–	–	2410 nM	–
Cc1cc(Nc2nc(C(=O)N3CCN[C@@H](C)C3)nc3ccc(Cl)cc23)n[nH]1	> 15	> 4520 nM	306 nM	–
O=C(c1nc(Nc2cc(C3CC3)[nH]n2)c2cc(Cl)ccc2n1)N1CCNCC1	172	2750 nM	16 nM	Kd [1]: 16 nM
NC1CCN(c2nc(Nc3cn(-c4ccccc4)cn3)c3cc(Cl)ccc3n2)CC1	–	–	1440 nM	–
Cn1cnc(Nc2nc(N3CCC(N)CC3)nc3ccc(Cl)cc23)c1	> 14	> 10000 nM	710 nM	ΔTm [8]: 0.5 °C; Kd [1]: 156 nM
C[C@@H]1CN(C(=O)c2nc(Nc3cc(C4CC4)[nH]n3)c3cc(Cl)ccc3n2)CCN1 [listing 2 of 2 here]	346	–	–	Activity (A549 [9]): Active; Activity (A549 [10]): Active; inhibition [11]: Dose-dependent effect; Activity (NCI-H460 [12]): inactive; inhibition [13]: Dose-dependent effect; inhibition [14]: > 80%; inhibition [15]: Dose-dependent effect; inhibition [16]: Active; inhibition [17]: Active; Activity (HEK293 [18]): inactive; Activity (A549 [19]): Active; Activity (A549 [20]): Active; Activity (NCI-H460 [21]): inactive; Activity (HEK293 [22]): inactive
C[C@@H]1CN(C(=O)c2nc(Nc3cc(C4CC4)[nH]n3)c3ccccc3n2)CCN1	63	1070 nM	17 nM	–
CNC1CCN(C(=O)c2nc(Nc3cc(C)[nH]n3)c3cc(Cl)ccc3n2)CC1	–	–	672 nM	–
Cc1cc(Nc2nc(C(=O)N3CCNCC3)nc3ccc(Cl)cc23)n[nH]1	> 222	> 10000 nM	45 nM	Kd [1]: 66 nM
CC(C)n1cnc(Nc2nc(N3CCC(N)CC3)nc3ccc(Cl)cc23)c1	–	–	884 nM	–
Cc1cc(Nc2nc(C(=O)N3CCC(N)CC3)nc3ccc(Cl)cc23)n[nH]1	–	–	354 nM	–
C[C@H]1CN(C(=O)c2nc(Nc3cc(C4CC4)[nH]n3)c3cc(Cl)ccc3n2)CCN1	25	690 nM	28 nM	–
Cc1cc(Nc2nc(C(=O)N3CCN[C@H](C)C3)nc3ccc(Cl)cc23)n[nH]1	> 196	> 10000 nM	51 nM	–
Cc1cc(Nc2nc(C(=O)N3CC(C)NC(C)C3)nc3ccc(Cl)cc23)n[nH]1 (mixture of isomers)	–	–	119 nM	–
NC1CCN(c2nc(Nc3cc(C4CC4)[nH]n3)c3cc(Cl)ccc3n2)CC1	19	288 nM	16 nM	Kd [1]: 6 nM
